Bioassay records as filed in PubChem.
STK33 kinase inh: human STK33 kinase inhibition; Q9BYT3; purified STK33, MBP phosphorylation, ADP-Glo luminescence; inhibition, % at 10 µM; 320,000 tested, 0.073% active;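 active = inhibition at or above 25%, using the most active replicate where run in duplicate; inactive = inhibition below 25%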
Target sequence (Q9BYT3 whole entry, looked up): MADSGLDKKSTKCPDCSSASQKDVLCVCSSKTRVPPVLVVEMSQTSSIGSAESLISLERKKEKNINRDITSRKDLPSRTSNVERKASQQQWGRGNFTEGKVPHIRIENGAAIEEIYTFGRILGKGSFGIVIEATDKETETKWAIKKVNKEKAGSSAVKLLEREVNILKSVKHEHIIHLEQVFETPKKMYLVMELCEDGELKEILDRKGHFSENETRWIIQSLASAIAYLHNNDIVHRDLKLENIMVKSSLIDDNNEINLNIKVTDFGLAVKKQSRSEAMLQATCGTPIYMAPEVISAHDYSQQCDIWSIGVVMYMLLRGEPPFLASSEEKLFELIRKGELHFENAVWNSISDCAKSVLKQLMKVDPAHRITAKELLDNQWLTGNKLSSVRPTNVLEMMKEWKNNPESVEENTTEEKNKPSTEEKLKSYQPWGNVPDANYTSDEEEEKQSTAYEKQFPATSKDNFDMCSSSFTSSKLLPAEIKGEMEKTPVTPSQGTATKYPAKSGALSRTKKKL
GSK3B inh: human GSK3beta kinase inhibition | activity score (negative = inhibition), % at 10 µM | 300,000 tested, 0.038% active | P49841 | GST-GSK3beta kinase, ADP-Glo luminescence, 60 min; active compounds read low;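 active = more than half of replicate wells score below -50%, meaning over 50% inhibition versus plate controls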;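 note: 0% = median DMSO wells and -100% = median GW8510 positive control wells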
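test system = GST-tagged human GSK3beta kinase, cell-free | reagent = 25 µM ATP with peptide substrate | dosing = one dose of 10 µM per compound | schedule = 60 min reaction, RT | detection = luminescent ADP-Glo measurement of ADP formed | control set = DMSO neutral wells and GW8510 at 20 µM as positive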
CDK5 p35 inh: blocks human CDK5/p35 kinase activity | inhibition, % at 10 µM | Recombinant CDK5/p35, ADP-Glo luminescence, 60 min | 330,000 tested, 0.01% active | Q00535+Q15078;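 active = highest replicate inhibition of at least 50% and at least 75% of replicates reaching 50%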;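 note: plate controls were DMSO neutral control for no effect and GW8510 at 10 µM for full effect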
GSK3 alpha inh: inhibitors of human GSK-3 alpha kinase; P49840; ADP-Glo luminescence, 60 min; inhibition, % at 10 µM; 320,000 tested, 0.1% active; AID 2650;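 active = more than half of replicates show inhibition above 20%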;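 note: GST-tagged GSK-3 alpha with peptide substrate and 25 µM ATP; 0% = DMSO neutral wells and 100% = GW8510 positive control wells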
Dyrk1A ADPGlo: Dyrk1A (rat) kinase inhibition; Q63470; ADP-Glo luminescence, NFATc1 peptide; inhibition, % at 12.5 µM; 310,000 tested, 0.43% active; in the data active = inhibition above about 50%;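 note: plate controls were vehicle with enzyme for no effect and no enzyme for full effect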
Dyrk1A artifact: ADP-Glo luciferase interference, Dyrk1A counter-screen | shares compounds with Dyrk1A ADPGlo | AID 588348 | ADP-Glo luciferase artifact assay, no Dyrk1A, luminescence | AC50, µM (titrated, usually from 12 µM), without a hit: at the top dose activity change, negative = inhibition | 1,300 tested, under 10 active;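 active = fitted half-maximal dose AC50 no more than ten times the top valid tested dose, with luminescence dropping as dose rises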
The depositor's hits bear a star; · = no result given. Only a selection was taken, and hits are over-represented in it overall.

SMILES	STK33 kinase inh	GSK3B inh	CDK5 p35 inh	GSK3 alpha inh	Dyrk1A ADPGlo	Dyrk1A artifact
c1ccc(C2=Nn3c(nnc3-c3cccs3)SC2)cc1	-2	1	0	-4	·	·
Cc1ccc(S(=O)(=O)N2CCCCC2)cc1NC(=O)COC(=O)C1(C)CC1(Cl)Cl (centres undefined)	·	·	-1	·	·	·
COc1cccc(NC(=O)c2ccncc2)c1	1	1	1	6	11	·
Cc1ccc(CNC(=O)c2cc3c(=O)n(C)c4ccccc4c3n2C)o1	-1	1	-1	·	62*	7%
Cc1ccccc1Nc1cc(C)c2c(O)cccc2n1	2	0	-1	7	60*	10%
COc1ccc2c(c1)OC[C@H]1[C@H]2N2C(=O)CN(CC3CCCO3)C(=O)[C@@]2(C)[C@H]1c1ccccc1 (some centres undefined)	-1	·	1	0	50*	8%
Clc1ccc2[nH]c3c(c2c1)CCc1cn[nH]c1-3	9	-36	1	15	51*	7%
COc1ccc(O)c(-c2cc(-c3ccccc3Cl)[nH]n2)c1	-3	-2	2	-1	53*	8%
Cc1ccc2[nH]c3c(Cl)ncnc3c2c1	3	3	1	-2	17	·
COc1ccc(NC(=O)/C(C#N)=C\c2ccc(-c3cccc(C(=O)O)c3C)o2)cc1	6	0	0	-10	78*	10%
Cc1ccc(/C=N/Nc2ncnc3nc[nH]c23)cc1	5	-36	20	41	42	·
CCOC(=O)CSC1=NC(=O)/C(=C\c2ccc(OC(C)=O)cc2)S1	12	-13	-1	13	86*	9%
CCN(CC)c1ccc(/C=C2\C(=O)c3ccc(C(=O)O)cc3C2=O)cc1	61*	·	6	23	61*	5%
COc1ccc(NC(=S)N(CCc2c(C)[nH]c3ccccc23)Cc2cccnc2)cc1	0	3	2	0	60*	9%
O=Cc1ccc(Oc2cnccn2)cc1	-2	2	4	·	1	·
CCn1cc(CN2CCC(Oc3ccc(C(=O)N4CCCCC4)cc3)CC2)cn1	0	7	2	-1	-4	·
CN1CCN(C2=C(NS(=O)(=O)c3ccccc3)C(=O)c3ccccc3C2=O)CC1	2	0	0	-1	-4	·
O=C1NC(=O)/C(=C\c2ccc(Oc3cnccn3)cc2)S1	2	4	-1	0	59*	10%
c1ccc(Cc2nnc3sc(-c4ccc5c(c4)OCO5)nn23)cc1	-1	-2	-1	1	15	·
CC(/C=C/c1ccccc1)=N/O	0	0	0	5	1	·
CC1(C)C=Cc2cc3ccc(=O)oc3cc2O1	4	3	1	13	59*	6%
O=C(Nc1ccncc1)c1c(Cl)cccc1Cl	-2	·	4	-1	-3	·
O=C(/C=C/c1ccccc1)Nc1cccnc1Oc1ccccc1F	1	-1	0	-1	51*	0%
CCNc1nc(N)nc(-c2cc(Cl)ccc2O)n1	75*	-73*	35	72*	67*	6%
CN(C)c1ccc2c3c(ccc(N(C)C)c13)C(=O)OC2	-1	-1	·	3	·	·
SMILES	STK33 kinase inh	GSK3B inh	CDK5 p35 inh	GSK3 alpha inh	Dyrk1A ADPGlo	Dyrk1A artifact
O=C(Nc1ccc(F)cc1F)c1csc(-c2ccncc2)n1	1	-3	-3	2	52*	7%
CCOC(=O)C1CCCN(c2c(NCCCN3CCCC(C)C3)c(=O)c2=O)C1 (centres undefined)	-1	1	2	-2	59*	7%
COc1ccc2[nH]c3c(c2c1)CCNC3=O	-1	12	3	2	65*	10%
COC(=O)[C@]1(CC(C)C)N[C@H](c2ccc(-c3cccc(Cl)c3)cc2)[C@@H]2C(=O)N(C)C(=O)[C@@H]21	1	-1	1	-2	56*	9%
C=CCSc1nc(NC)c2sccc2n1	2	1	1	8	58*	3%
O=C1c2ccccc2C(=O)C1c1ccccn1	35*	-3	18	8	61*	12%
O=C(O)c1[nH]c2ccc(Cl)cc2c1CCN1C(=O)c2ccccc2C1=O	-1	2	-1	0	66*	12%
OC(c1cc(C(F)(F)F)nc2c(Cl)cc(Cl)cc12)C1CCCCN1 (centres undefined)	1	0	4	26	55*	7%
Cn1cnnc1SCC(=O)NC1CCCCCC1	1	5	-1	-1	2	·
CNC(=O)CN1C(=O)c2cccc3cccc1c23	0	2	0	·	4	·
COc1ccc(-c2coc3c(CN4CCCCC4C)c(O)ccc3c2=O)cc1 (centres undefined)	-1	0	1	-1	-5	·
CCCCN(c1ccccc1)S(=O)(=O)c1cccc2cccnc12	0	1	1	-2	-9	·
O=c1c2c3c(sc2n2c(=S)[nH]nc2n1-c1ccccc1)CCC3	1	-6	-4	15	55*	9%
COc1ccc(N2C(=O)C3CCCN3C2c2cc(OC)c(OC)c(OC)c2)cc1 (centres undefined)	1	1	1	·	62*	9%
Cn1cc(S(=O)(=O)NC2CCCCC2)c(=O)n(C)c1=O	0	1	-2	-1	8	·
O=C(O)CCCCCCCCc1cn(CCc2c[nH]c3ccccc23)nn1	-2	0	0	-2	9	·
O=C(/C=C/c1ccccc1)Nc1cccc(C(=O)NC2CC2)c1	·	·	0	·	63*	8%
COc1ccc2[nH]c3c(C)c4ccncc4c(C)c3c2c1	6	3	-1	-1	56*	10%
c1ccc2c(c1)nc1n2CCC1	·	·	6	·	-3	·
Cc1cc2c(cc1[N+](=O)[O-])NC(CNC(C)C)CC2 (centres undefined)	1	0	0	0	38	·
COc1ccc(C(=O)c2oc3ccc(OC)cc3c2N)cc1	0	-1	0	-1	-4	·
O=C(O)c1ccc(N=NNc2cccc([N+](=O)[O-])c2)cc1	1	-1	2	5	16	·
COc1ccc(C(=O)c2sc(Nc3ccccc3)nc2C)cc1	2	0	-1	4	4	·
O=C(O)c1ccc(-c2ccc(/C=N/Nc3ccc([N+](=O)[O-])cc3)o2)cc1	1	0	0	1	7	·
